GSH fluor: compound fluorescence on glutathione beads, profiling panel, artefact control, biophysical, 488/530 nm, flow cytometry; GSH beads flow cytometry, compound fluorescence 488/530 nm; stronger effect = higher value; fluorescence (KMESF) at 10 µM; 0.25% of 190,000 active; in the data active = fluorescence above about 89;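 also: glutathione beads carrying GST-tagged Bcl family fusion proteins plus one bare bead set; values are compound well signal with DMSO vehicle wells as background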
L major viab: Leishmania major promastigote growth inhibition, primary screen. Leishmania major promastigotes, resazurin fluorescence viability. 9% of 200,000 active. inhibition, % at 10 µM. AID 1063, 2008;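 also: promastigotes grown with compound for 44 hours at 28 °C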
ABCB1 block: ABCB1 efflux pump inhibitors, primary screen, cell-based, multiplex, flow cytometry, ABCG2 counter-screen; ATP-dependent translocase ABCB1 (Homo sapiens), P08183; CCRF-Adr cells, JC-1 efflux; inhibition, % at 6.6 µM; 0.067% of 190,000 active; in the data active = inhibition above about 40%;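 also: 0% = vehicle and 100% = reference inhibitor; higher value means more JC-1 retained so stronger ABCB1 efflux block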
PKD1 kinase inh: inhibitors of human PKD1 kinase, biochemical, fluorescence polarization. PKD1 kinase fluorescence polarization assay. 0.056% of 200,000 active. AID 797, 2007. inhibition, % (test concentration not listed). Serine/threonine-protein kinase D1 (Homo sapiens), Q15139
ABCG2 inh: ABCG2 efflux pump inhibitors, primary screen, multiplex with ABCB1, IgMXP3 cells, flow cytometry | JC-1 efflux | AID 1325, 2008 | inhibition, % at 6.6 µM | 0.1% of 190,000 active;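 active = inhibition above 80%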;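 also: 0% = DMSO and 100% = nicardipine control wells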
Target sequence (Q9UNQ0 whole entry, looked up): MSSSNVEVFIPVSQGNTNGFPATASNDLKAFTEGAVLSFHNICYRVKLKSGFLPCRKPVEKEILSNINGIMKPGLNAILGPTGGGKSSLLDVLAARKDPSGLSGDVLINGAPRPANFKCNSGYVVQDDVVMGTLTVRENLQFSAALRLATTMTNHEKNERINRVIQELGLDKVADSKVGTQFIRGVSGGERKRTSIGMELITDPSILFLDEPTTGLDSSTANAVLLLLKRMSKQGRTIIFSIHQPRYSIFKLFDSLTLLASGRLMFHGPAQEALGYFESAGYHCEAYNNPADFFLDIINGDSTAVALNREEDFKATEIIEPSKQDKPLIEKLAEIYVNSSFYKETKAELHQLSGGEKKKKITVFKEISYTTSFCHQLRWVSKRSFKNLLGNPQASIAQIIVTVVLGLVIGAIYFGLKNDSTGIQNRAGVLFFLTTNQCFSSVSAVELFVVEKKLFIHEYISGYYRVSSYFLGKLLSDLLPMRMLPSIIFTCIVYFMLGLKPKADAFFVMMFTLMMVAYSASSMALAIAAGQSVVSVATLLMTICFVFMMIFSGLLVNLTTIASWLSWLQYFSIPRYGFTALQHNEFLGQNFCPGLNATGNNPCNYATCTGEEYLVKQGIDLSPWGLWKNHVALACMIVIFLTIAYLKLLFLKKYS
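material = IgMXP3 (ABCG2) plus far-red-tagged CCRF-Adr (ABCB1) cells | amount = 3 million cells/mL, equal mix of both lines | also added = JC-1 transporter substrate | dosing = one concentration, 6.6 µM final | schedule = 10 min at 25 °C | measured by = flow cytometric JC-1 green MFI at 530 nm | read-out basis = percent efflux inhibition, scaled nicardipine 100% to DMSO 0%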
Avidin fluor: green autofluorescence of compounds with avidin beads – biophysical, 488/530 nm, flow cytometry, artefact control, profiling panel; 0.38% of 220,000 active; AID 1775, 2009; compound fluorescence 488/530 nm; stronger effect = higher value; fluorescence (KMESF) at 10 µM; in the data active = fluorescence above about 47
* marks the source's active call; other numbers are inactive results; nt = no result shown. This excerpt belongs to a sample that is enriched for hits. Rule as the data show it, unless noted: active = inhibition above about 50%; inactive = the rest.

SMILES | GSH fluor | L major viab | ABCB1 block | PKD1 kinase inh | ABCG2 inh | Avidin fluor
COc1cccc(C(=O)N2CCC(N3CC(C)OC(C)C3)CC2)c1 (centres undefined) | 11 | 73* | nt | -9 | -3 | 5
Cc1ccc2c(c1)cc(CN(CCc1ccccc1)C(=O)N1CCOCC1)c1nnnn12 | 6 | 13 | 2 | -19 | 4 | 6
COc1ccc(C(c2nnnn2CCc2ccccc2)N2CCN(C3CCCC3)CC2)cc1OC (centres undefined) | 54 | 100* | 0 | -3 | 1 | 7
Cn1c(=O)c2c(ncn2CC(=O)Nc2ccccc2N2CCOCC2)n(C)c1=O | 26 | 4 | 1 | 0 | 31 | 67*
CC(C)(C)c1ccc(C(=O)NNC(=O)c2cccc(Br)c2)cc1 | 32 | -7 | 0 | -3 | 2 | 65*
COc1ccc(NS(=O)(=O)c2cc(NC(=O)c3cccs3)ccc2N2CCCC2)cc1 | 4 | 34 | 1 | -7 | -2 | 0
Cc1cc2cc(CN(Cc3nnnn3C3CCCCC3)CC3CCCO3)c(=O)[nH]c2cc1C (centres undefined) | 24 | 82* | 1 | -4 | 2 | 5
CN1CCN(C(=S)Nc2ccc(Cl)c(Cl)c2)CC1 | 11 | 67* | 0 | 1 | 4 | 3
CCOc1cc(CNc2ccc(O)cc2)cc(Br)c1OCc1ccccc1F | 32 | 80* | -4 | -18 | -5 | -1
COc1ccc(C2=NOC(C(=O)NCc3ccco3)C2)cc1 (centres undefined) | 52 | -8 | 0 | 3 | 5 | 8
FC(F)Sc1ccc(-n2c(-c3ccc(Cl)cc3)c[n+]3c2CCC3)cc1 | 23 | 25 | 0 | -3 | 0 | 5
CC(C)(C)[C@@H]1C=C(C(=O)NCc2ccccc2)O[C@H](OCc2ccc(CO)cc2)C1 | 17 | 97* | 1 | 0 | 5 | 5
OCC1(CCOc2ccccc2)CCN(CC2=Cc3cc(Cl)ccc3OC2)CC1 | 11 | 94* | 0 | -5 | 1 | 8
O=C(N/N=C/c1ccc2c(c1)OCO2)C(=O)Nc1ccc2ccccc2c1 | 25 | 0 | 0 | -7 | -1 | 11
Cc1ccc(C(=O)N(CCCN(C)C)c2nc3ccc(Cl)cc3s2)cc1C | 7 | 82* | 1 | -4 | 0 | 9
COc1ccc2c(c1)-c1nc(/N=C/c3ccccc3O)sc1CC2 | 14 | -6 | 1 | -2 | 12 | 20
OCC1CCCCN1CCNCc1cn[nH]c1-c1cccc2ccccc12 (centres undefined) | nt | nt | nt | nt | nt | 6
O=C(O)/C=C/c1ccc([N+](=O)[O-])o1 | 10 | -5 | 1 | -7 | 2 | 8
O=c1[nH]c(CSc2nc(-c3ccc(F)cc3)cs2)nc2ccccc12 | 9 | 47 | 0 | -11 | 22 | 20
CC(NC(=O)Cn1ncc(Cl)c(Cl)c1=O)C12CC3CC(CC(C3)C1)C2 (centres undefined) | 7 | 100* | 1 | -1 | -3 | 1
CNc1ccc(/C=C2\CSc3ccccc3C2=O)cc1[N+](=O)[O-] | 19 | 99* | 2 | -12 | 14 | 10
CCC1c2ccc(C)n2CCN1C(=O)Nc1ccc(F)cc1 (centres undefined) | 41 | -1 | -1 | -14 | 5 | 23
CN(c1ccccc1)c1ccc(/C=N/NC(=O)CC#N)cc1 | 6 | -3 | 1 | -13 | 3 | 1
COc1ccc(-c2[nH]c(-c3ccccc3)nc2SCC(=O)Nc2nccs2)cc1 | 17 | 42 | 1 | 6 | 1 | nt
CCOc1ccc(CN2CCN(Cc3nc4c(s3)CCCC4)CC2CCO)cc1 (centres undefined) | 15 | 11 | 1 | 7 | 3 | 11
SMILES | GSH fluor | L major viab | ABCB1 block | PKD1 kinase inh | ABCG2 inh | Avidin fluor
O=C1C(Cl)=C(NCCCN2CCOCC2)C(=O)N1CCc1ccccc1 | 30 | 97* | 2 | -4 | 20 | 15
CCOc1ccc(S(=O)(=O)NCc2ccc(F)cc2)c2cccnc12 | 23 | 89* | 0 | 19 | 1 | 18
Cc1ccc(-c2onc3ccc(C4(C)OCCO4)cc23)cc1 | 54 | 2 | 0 | -7 | 3 | 5
COc1cccc(C(=O)NCc2ccc(-c3nc4ccccc4s3)cc2)c1 | 36 | -4 | 0 | -1 | 0 | 8
CCc1c(C)c(C#N)c2nc3ccccc3n2c1Cl | 11 | 101* | -6 | 11 | 7 | 8
CC1=C(C(=O)OC2CCCC2)C(c2ccc(C)o2)C2=C(CC(c3cccs3)CC2=O)N1 (centres undefined) | 31 | 83* | 1 | -7 | 2 | 7
CN(C)CCNC(=O)c1ccc2c(c1)N(Cc1ccc(F)cc1)CCS2 | 23 | 100* | 1 | -5 | 2 | 0
CCc1cc2c(SCc3nc4sc(C(C)=O)c(C)c4c(=O)[nH]3)ncnc2s1 | nt | nt | nt | nt | nt | 2
O=C1CN(C(=O)c2ccc(Br)o2)C(c2ccccc2)c2cc(F)ccc2N1 (centres undefined) | 17 | 92* | -1 | -11 | -2 | 4
Cc1nn(Cc2ccc(Cl)cc2Cl)c(C)c1NC(=O)NC12CC3CC(CC(C3)C1)C2 | 7 | 100* | 3 | -1 | 6 | 9
O=C(NCSc1ccncn1)c1ccccc1 | 4 | -1 | 0 | -20 | 1 | 7
CC(C)[C@H](NS(=O)(=O)c1ccccc1)C(=O)OCC(=O)N1N=C(c2ccc(Cl)cc2)CC1c1ccco1 (some centres undefined) | 6 | 13 | 0 | 0 | -5 | 2
O=C(NCc1cccnc1)C(=O)NCC(c1ccco1)N1CCN(c2ccc(F)cc2)CC1 (centres undefined) | 5 | 48 | 2 | -7 | 6 | 11
O=C1CCCc2c1sc1nc3n(c(=O)c21)CCCCC3 | 17 | 2 | 0 | -12 | 1 | 3
Cc1ccc([N+](=O)[O-])cc1NC(=O)CN(C1CCCCC1)S(=O)(=O)c1ccc(Cl)cc1 | 21 | 73* | 2 | 1 | 6 | nt
Cc1ccc(C(C)C)c(OCc2ccc(C(=O)N/N=C/c3cccc(O)c3O)cc2)c1 | 9 | 100* | -1 | -5 | 0 | 13
CCN1CCc2c(C#N)c(NCc3ccccc3)nc(N(CC)CC)c2C1 | 13 | 98* | 1 | 0 | 2 | 6
Cc1ccc(S(=O)(=O)NCCCN2CCOCC2)c(C)c1 | 8 | 52* | 0 | -9 | 1 | 9
O=C(CN(Cc1cccs1)C(=O)CNS(=O)(=O)c1ccccc1)NC1CCCC1 | 29 | -4 | 0 | -6 | 1 | 11
CN(CC(=O)N1CCN(c2ccccn2)CC1)S(=O)(=O)c1ccccc1 | 12 | -5 | 0 | 2 | 1 | 49*

Source: PubChem BioAssay (several laboratories)
